High-throughput results as filed in PubChem.
Only some compounds are listed: those with a hit (about 2% of all), similar ones and a draw of the others.
MT1-MMP act inh = inhibitors of human MT1-MMP activation | P50281 | HT1080 RFP-PRO-GFP cells, GFP/RFP ratio fluorescence, overnight; percent of plate control window, DMSO zero | GFP/RFP ratio change, % at 20 µM | 0.061% of 360,000 active | AID 651647;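 active = GFP/RFP ratio change of at least 30% with cell ATP level not reduced by more than half and red fluorescence within 50% of control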
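Read-out: GFP/RFP fluorescence ratio; Test system: RFP-PRO-GFP reporter HT1080 cells; Compound dosing: single-point 20 µM compound, 1% DMSO; Times: overnight compound exposure at 37 °C.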
DAGLB inhibitor = diacylglycerol lipase beta (human) inhibition. inhibition, % at 5.17 µM. HEK293T DAGLB membrane lysate, EnzChek fluorogenic substrate. AID 504411. 0.059% of 340,000 active; in the data active = inhibition above about 34%;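 note: 0% = enzyme with vehicle and 100% = wells lacking enzyme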
VLA-4 inh = inhibition in a human VLA-4 binding assay. P13612. inhibition, % (about 7 µM as worked out from the volumes in the protocol). 0.2% of 330,000 active. AID 2557. VLA-4 expressing cells, ligand binding flow cytometry; in the data active = inhibition above about 50%
Exocytosis inh = lytic granule exocytosis inhibition; inhibition, % at 10 µM; 0.66% of 360,000 active; AID 651702; TALL-104 LAMP-1 surface exposure, flow cytometry; cells stimulated with thapsigargin and PMA;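 active = inhibition above about 55%, limit read from the data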
ABCB6 inh 2 = inhibitors of human ABC transporter ABCB6. K562-ABCB6 porphyrin accumulation, flow cytometry, 1 h; active compounds read low. fluorescence ratio to DMSO, % at 10 µM. 0.19% of 360,000 active. AID 602162;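 active = fluorescence ratio to DMSO below 75%, the collection mean minus 3 SD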;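 note: signal is porphyrin accumulated inside mitochondria; 100% equals median channel fluorescence of DMSO control wells; lower ratio means ABCB6 inhibition with less porphyrin fluorescence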
Target sequence (Q9NP58 whole entry, looked up): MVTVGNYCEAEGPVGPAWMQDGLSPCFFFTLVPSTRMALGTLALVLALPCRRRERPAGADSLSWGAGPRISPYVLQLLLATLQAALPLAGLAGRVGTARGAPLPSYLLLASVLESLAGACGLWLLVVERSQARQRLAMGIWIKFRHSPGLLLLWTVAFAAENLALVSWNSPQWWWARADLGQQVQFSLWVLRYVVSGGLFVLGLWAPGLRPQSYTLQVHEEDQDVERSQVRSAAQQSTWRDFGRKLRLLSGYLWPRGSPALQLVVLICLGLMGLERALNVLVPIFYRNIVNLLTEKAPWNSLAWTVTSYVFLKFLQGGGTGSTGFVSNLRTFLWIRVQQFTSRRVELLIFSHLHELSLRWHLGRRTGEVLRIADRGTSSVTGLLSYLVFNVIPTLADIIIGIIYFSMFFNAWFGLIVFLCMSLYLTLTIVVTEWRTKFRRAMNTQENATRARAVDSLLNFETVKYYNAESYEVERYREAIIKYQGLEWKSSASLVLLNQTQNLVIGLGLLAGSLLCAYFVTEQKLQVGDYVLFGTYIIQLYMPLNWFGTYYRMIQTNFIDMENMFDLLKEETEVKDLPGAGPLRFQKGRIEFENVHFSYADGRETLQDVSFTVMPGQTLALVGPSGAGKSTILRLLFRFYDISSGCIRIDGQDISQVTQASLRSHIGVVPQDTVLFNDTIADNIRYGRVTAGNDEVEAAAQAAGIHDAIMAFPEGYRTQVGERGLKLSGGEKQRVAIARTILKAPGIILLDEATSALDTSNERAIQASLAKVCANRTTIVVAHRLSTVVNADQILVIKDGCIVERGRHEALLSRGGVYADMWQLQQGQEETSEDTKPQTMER
FGF22 binding = FGF22 (human) thermal shift binding. activity (Tm shift, normalised), % at 9.99 µM. Q9HCT0. recombinant FGF22 thermal shift, SYPRO orange fluorescence; percent of sucrose octasulfate shift, DMSO zero. 1.5% of 340,000 active;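 active = mean Tm shift, scaled 0 neutral to 100 positive control, at about 1.3% or above, every replicate too, limit read from the data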
Active calls of the source: *; . = no result shown; ! = not active in a repeat.

SMILES | MT1-MMP act inh | DAGLB inhibitor | VLA-4 inh | Exocytosis inh | ABCB6 inh 2 | FGF22 binding
CC(C)NC(=O)Cn1cnc2c1c(=O)n(C)c(=O)n2C | 4 | 0 | 3 | 2 | 99 | .
Cn1ccnc1Sc1ccccc1[N+](=O)[O-] | -3 | -2 | 3 | 8 | 99 | 43*
CCOc1cc(CN2CCCC(N3CCN(c4ccc(F)cc4)CC3)C2)ccc1OC (centres undefined) | 1 | 3 | -4 | 46 | 99 | 0
Cc1cccc(OCC(=O)N2CCN(S(C)(=O)=O)CC2)c1 | -3 | -4 | 4 | -7 | 106 | 43*
CC(Oc1ccc(-c2ccccc2)cc1)C(=O)N/N=C/c1cccnc1 (centres undefined) | -4 | -3 | 13 | 56* | 90 | 0
CCn1nc(C)cc1C(=O)Sc1cccc(Cl)c1 | 0 | 5 | 13 | 68* | 90 | 0
C/C(=N\NC(=O)c1cccnc1)c1cc2ccccc2o1 | 4 | -3 | 3 | -1 | 104 | 43*
CSc1nsc2nc(=O)c(/C=C3\C=Nc4ccccc43)c(N)n12 | 5 | 8 | -3 | -1 | 99 | 1.5*
C[C@H]1CN([C@@H](C)CO)S(=O)(=O)c2ccc(-c3ccccc3)cc2O[C@@H]1CN(C)S(C)(=O)=O | . | . | . | . | . | -1
COC(=O)C1=C(C)NC(=O)/C1=C\c1cc(C)n(-c2ccc(F)cc2)c1C | -9 | 2 | 10 | 104* | 97 | 0
O=C(Nc1ccc(S(=O)(=O)N2CCCC2)cc1)N1c2ccccc2Sc2ccccc21 | -2 | -3 | -10 | -3 | 97 | 2.3*
O=C1c2cccc3c(N4CCCCC4)ccc(c23)C(=O)N1c1cccc(O)c1 | -97 | -23 | 0 | 22 | 204 | 44*
O=C(CSc1ccccn1)Nc1ccc(NC(=O)CSc2ccccn2)cc1 | 3 | -3 | 4 | -2 | 106 | 0
COCC#Cc1ccc([C@H]2[C@H](CO)N3CCCCN(S(=O)(=O)c4ccc(OC)cc4)C[C@@H]23)cc1 | . | . | . | . | . | 0
COc1cccc(-c2ccc3c(c2)[C@@H]2[C@@H](CCN2S(=O)(=O)C2=NC(C)C=N2)[C@H](CO)N3C)c1 (some centres undefined) | . | . | . | . | . | 0
CC(=O)NS(=O)(=O)c1ccc(NC(=S)NC(=O)Cc2ccccc2)cc1 | -2 | 4 | 5 | 0 | 97 | 43*
CC(C)(C)[C@@H]1C=C(C(=O)N2CCCC2)O[C@H](OCc2ccc(CO)cc2)C1 | . | . | . | . | . | 0
COc1ccc2nc(NC(=O)CSc3nc(C)cc(=O)[nH]3)sc2c1 | 2 | 0 | 4 | 0 | 97 | .
Cc1cc(C(=O)Nc2ccc3c(c2)C(=O)N(C)[C@H]2CC[C@H](CC(=O)N[C@H](C)c4ccccc4)O[C@H]2CO3)no1 | . | . | . | . | . | 0
O=C(NCCc1ccccc1)c1n[nH]c(=O)c2ccccc12 | -1 | -2 | 9 | -3 | 88 | 43*
COc1ccccc1NC(=S)N1CCN(c2ccccn2)CC1 | 6 | -1 | -15 | -2 | 95 | .
COC(=O)c1c(CC[C@@H](CO)NC(=O)N[C@H](Cn2cc(-c3cncn3C)nn2)C(C)C)oc(C(C)=O)c1C(=O)OC | . | . | . | . | . | 1.6*
Cn1c(N)c(S(=O)(=O)NCc2ccc(Cl)cc2)c(=O)n(C)c1=O | -2 | 0 | -7 | -7 | 104 | 44*
CO[C@H]1CN(C)C(=O)c2ccc(NC(C)=O)cc2OC[C@H](C)N(Cc2ccccc2F)C[C@H]1C | . | . | . | . | . | 0
CC1=[N+](C)N(c2ccccc2)C(=O)C1N=Cc1c(Cl)cccc1Cl (centres undefined) | 0 | -2 | 3 | 1 | 101 | 43*
SMILES | MT1-MMP act inh | DAGLB inhibitor | VLA-4 inh | Exocytosis inh | ABCB6 inh 2 | FGF22 binding
COc1ccc(S(=O)(=O)N(C)C[C@@H]2OCCCC[C@H](C)Oc3ccc(NC(=O)C4CCCCC4)cc3C(=O)N([C@H](C)CO)C[C@H]2C)cc1 | . | . | . | . | . | -1
C[C@@H]1CCCCO[C@@H](CN(C)S(=O)(=O)c2ccc(Cl)cc2)[C@@H](C)CN([C@@H](C)CO)C(=O)c2cc(NC(=O)NC3CCCCC3)ccc2O1 | . | . | . | . | . | 0
CC(=O)Nc1cc2c(cc1Cl)-c1ccc(F)cc1C2O (centres undefined) | 3 | 3 | . | -5 | 103 | 44*
CCCNC(=O)/C=C/C(=O)O | 0 | 1 | 10 | 6 | 106 | 44*
COc1ccc(S(=O)(=O)/N=C2/NC(=O)/C(=C\c3ccco3)S2)cc1 | -6 | 5 | 4 | 4 | 100 | .
COc1ccc(C(=O)NCc2nnc(SCC(=O)Nc3cc(OC)ccc3OC)o2)cc1 | -2 | -1 | 14 | -2 | 97 | 0
COc1cccc(S(=O)(=O)N[C@@H]2CC[C@@H](CC(=O)NCc3ccc(Cl)cc3)O[C@H]2CO)c1 | . | . | . | . | . | 0
Cc1ccc(C)n1-c1ccc(C(=O)NCc2ccncc2)cc1 | -3 | 1 | 0 | -2 | 100 | 44*
CSc1ncccc1C(=O)Nc1cccc(S(=O)(=O)N2CCCCC2)c1 | -2 | 0 | 3 | 0 | 95 | 0
Cc1ccc(NC(=O)c2ccc(NCCCN3CCC(C)CC3)c([N+](=O)[O-])c2)cc1F | 3 | 3 | 6 | 68* | 86 | 0
COc1ccccc1NC(=O)c1ccc(NC(=O)CSc2nncn2C)cc1 | 2 | 1 | -11 | 1 | 93 | 0
COc1ccc(NC(=O)Nc2ccc3c(c2)CC(=O)N([C@H](C)CO)C[C@H](C)[C@@H](CN(C)CC2CC2)O3)cc1 | . | . | . | . | . | 0
CCOc1ccc(N2C(=O)/C(=C\c3ccc(O)c(OC)c3)S(=O)(=O)C2c2cccc([N+](=O)[O-])c2)cc1 (centres undefined) | 1 | 2 | -15 | 5 | 91 | 44*
Cc1ccc(/C=C/C(=O)NCCc2c[nH]c3ccccc23)o1 | 1 | -1 | -1 | 2 | 101 | 0
COc1cccc(NC(=O)c2cc(-c3ccc(C)o3)nc3ccccc23)c1 | -1 | -2 | -4 | 3 | 94 | 0
CNc1ccc(Br)cc(C(=O)/C=C/c2cccc(Cl)c2Cl)c1=O | -60 | 22 | . | 98* | 261 | 0
O=S(=O)(c1ccccc1)N1CCN(Cc2ccccc2)CC1 | 2 | -3 | -2 | -8 | 93 | 0
O=C(c1ccc(C(F)(F)F)cc1)C1CCCN(C(=O)CN2CCCC2=O)C1 (centres undefined) | 3 | -1 | -8 | -1 | 102 | 43*
Cc1nn(C(C)C(=O)NCCCN(Cc2ccccc2)C(C)C)c(=O)c2c1sc1ccccc12 (centres undefined) | 1 | 0 | 0 | 1 | 99 | 0
C[C@@H]1CN([C@@H](C)CO)C(=O)Cc2cc(NC(=O)Nc3ccc(F)cc3)ccc2O[C@@H]1CN(C)Cc1ccc(C(F)(F)F)cc1 | . | . | . | . | . | 0
CC(=O)N1C(=O)N(C(C)=O)C2C1N(C)C(=O)N2C(C)=O (centres undefined) | 8 | 1 | -4 | -1 | 98 | 43*
